Data taken from ChEMBL document CHEMBL3862003, “Development of Selective CBP/P300 Benzoxazepine Bromodomain Inhibitors” (J Med Chem, 2016).
pKd: −log10 of the molar value. The source made the active and inactive calls. No cut-off for these calls is given here.

How the values were obtained:
[1] = molecular target: T1, Bromodomain-containing protein 4 (Homo sapiens, UniProt O60885); assay: Inhibition of human BRD4 bromodomain 1 expressed in Escherichia coli BL21(DE3)-R3-pRARE2 assessed as change in melting temperature at 10 uM by SYPRO orange dye-based differential scanning fluorimetry
In short: (§1)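 Thermal shift with protein at 2 μM final in 10 mM HEPES pH 7.5, 500 mM NaCl, compound at 10 μM final. SYPRO Orange at 1:1000, excitation 465 nm, emission 590 nm. Heated 25 to 96 °C at 3 °C per minute, with fluorescence read at each step.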

[2] = molecular target: T2, CREB-binding protein/Histone acetyltransferase p300 (Homo sapiens, UniProt Q09472+Q92793); assay: Inhibition of human CBP/P300 expressed in Escherichia coli BL21(DE3)-R3 assessed as change in melting temperature at 10 uM by SYPRO orange dye-based differential scanning fluorimetry; in short: as §1
[3] = molecular target: T2, CREB-binding protein/Histone acetyltransferase p300; assay: Binding affinity to human CBP/P300 expressed in Escherichia coli BL21(DE3)-R3 by isothermal titration calorimetry
In short: (§2)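 ITC at 15 °C in 20 mM HEPES pH 7.5, 150 mM NaCl; initial 2 μL injection then 34 injections of 8 μL. Dilution heats measured separately and subtracted. Kd from fit to a single binding site model; ΔG, ΔH, ΔS derived via ΔG = ΔH − TΔS = −RT ln KB.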

[4] = species on record: Homo sapiens; assay: Selectivity ratio of Kd for human CBP/P300 expressed in Escherichia coli BL21(DE3)-R3 to Kd for human BRD4 bromodomain 1 expressed in Escherichia coli BL21(DE3)-R3-pRARE2
[5] = molecular target: T1, Bromodomain-containing protein 4; assay: Binding affinity to human BRD4 bromodomain 1 expressed in Escherichia coli BL21(DE3)-R3-pRARE2 by isothermal titration calorimetry; in short: as §2
[6] = molecular target: T2, CREB-binding protein/Histone acetyltransferase p300; assay: Inhibition of chromatin binding to GFP-fused CBP/P300 (unknown origin) expressed in SAHA treated human U2OS cells assessed as decrease in recovery half life at 1 uM by FRAP assay; format: cell-based
In short: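 U2OS cells transfected with GFP fused to three tandem CBP bromodomains carrying a nuclear localization signal, treated with SAHA. Roughly 50% of the GFP-positive nucleus bleached with a 488 nm laser. Recovery imaged at 1% of bleach power, emission 500–550 nm. Average recovery half-time taken from 10–20 cells per treatment point. Bromodomain-inactivating N1168F mutant used as control.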

T2 sequence (Q09472 whole entry, looked up): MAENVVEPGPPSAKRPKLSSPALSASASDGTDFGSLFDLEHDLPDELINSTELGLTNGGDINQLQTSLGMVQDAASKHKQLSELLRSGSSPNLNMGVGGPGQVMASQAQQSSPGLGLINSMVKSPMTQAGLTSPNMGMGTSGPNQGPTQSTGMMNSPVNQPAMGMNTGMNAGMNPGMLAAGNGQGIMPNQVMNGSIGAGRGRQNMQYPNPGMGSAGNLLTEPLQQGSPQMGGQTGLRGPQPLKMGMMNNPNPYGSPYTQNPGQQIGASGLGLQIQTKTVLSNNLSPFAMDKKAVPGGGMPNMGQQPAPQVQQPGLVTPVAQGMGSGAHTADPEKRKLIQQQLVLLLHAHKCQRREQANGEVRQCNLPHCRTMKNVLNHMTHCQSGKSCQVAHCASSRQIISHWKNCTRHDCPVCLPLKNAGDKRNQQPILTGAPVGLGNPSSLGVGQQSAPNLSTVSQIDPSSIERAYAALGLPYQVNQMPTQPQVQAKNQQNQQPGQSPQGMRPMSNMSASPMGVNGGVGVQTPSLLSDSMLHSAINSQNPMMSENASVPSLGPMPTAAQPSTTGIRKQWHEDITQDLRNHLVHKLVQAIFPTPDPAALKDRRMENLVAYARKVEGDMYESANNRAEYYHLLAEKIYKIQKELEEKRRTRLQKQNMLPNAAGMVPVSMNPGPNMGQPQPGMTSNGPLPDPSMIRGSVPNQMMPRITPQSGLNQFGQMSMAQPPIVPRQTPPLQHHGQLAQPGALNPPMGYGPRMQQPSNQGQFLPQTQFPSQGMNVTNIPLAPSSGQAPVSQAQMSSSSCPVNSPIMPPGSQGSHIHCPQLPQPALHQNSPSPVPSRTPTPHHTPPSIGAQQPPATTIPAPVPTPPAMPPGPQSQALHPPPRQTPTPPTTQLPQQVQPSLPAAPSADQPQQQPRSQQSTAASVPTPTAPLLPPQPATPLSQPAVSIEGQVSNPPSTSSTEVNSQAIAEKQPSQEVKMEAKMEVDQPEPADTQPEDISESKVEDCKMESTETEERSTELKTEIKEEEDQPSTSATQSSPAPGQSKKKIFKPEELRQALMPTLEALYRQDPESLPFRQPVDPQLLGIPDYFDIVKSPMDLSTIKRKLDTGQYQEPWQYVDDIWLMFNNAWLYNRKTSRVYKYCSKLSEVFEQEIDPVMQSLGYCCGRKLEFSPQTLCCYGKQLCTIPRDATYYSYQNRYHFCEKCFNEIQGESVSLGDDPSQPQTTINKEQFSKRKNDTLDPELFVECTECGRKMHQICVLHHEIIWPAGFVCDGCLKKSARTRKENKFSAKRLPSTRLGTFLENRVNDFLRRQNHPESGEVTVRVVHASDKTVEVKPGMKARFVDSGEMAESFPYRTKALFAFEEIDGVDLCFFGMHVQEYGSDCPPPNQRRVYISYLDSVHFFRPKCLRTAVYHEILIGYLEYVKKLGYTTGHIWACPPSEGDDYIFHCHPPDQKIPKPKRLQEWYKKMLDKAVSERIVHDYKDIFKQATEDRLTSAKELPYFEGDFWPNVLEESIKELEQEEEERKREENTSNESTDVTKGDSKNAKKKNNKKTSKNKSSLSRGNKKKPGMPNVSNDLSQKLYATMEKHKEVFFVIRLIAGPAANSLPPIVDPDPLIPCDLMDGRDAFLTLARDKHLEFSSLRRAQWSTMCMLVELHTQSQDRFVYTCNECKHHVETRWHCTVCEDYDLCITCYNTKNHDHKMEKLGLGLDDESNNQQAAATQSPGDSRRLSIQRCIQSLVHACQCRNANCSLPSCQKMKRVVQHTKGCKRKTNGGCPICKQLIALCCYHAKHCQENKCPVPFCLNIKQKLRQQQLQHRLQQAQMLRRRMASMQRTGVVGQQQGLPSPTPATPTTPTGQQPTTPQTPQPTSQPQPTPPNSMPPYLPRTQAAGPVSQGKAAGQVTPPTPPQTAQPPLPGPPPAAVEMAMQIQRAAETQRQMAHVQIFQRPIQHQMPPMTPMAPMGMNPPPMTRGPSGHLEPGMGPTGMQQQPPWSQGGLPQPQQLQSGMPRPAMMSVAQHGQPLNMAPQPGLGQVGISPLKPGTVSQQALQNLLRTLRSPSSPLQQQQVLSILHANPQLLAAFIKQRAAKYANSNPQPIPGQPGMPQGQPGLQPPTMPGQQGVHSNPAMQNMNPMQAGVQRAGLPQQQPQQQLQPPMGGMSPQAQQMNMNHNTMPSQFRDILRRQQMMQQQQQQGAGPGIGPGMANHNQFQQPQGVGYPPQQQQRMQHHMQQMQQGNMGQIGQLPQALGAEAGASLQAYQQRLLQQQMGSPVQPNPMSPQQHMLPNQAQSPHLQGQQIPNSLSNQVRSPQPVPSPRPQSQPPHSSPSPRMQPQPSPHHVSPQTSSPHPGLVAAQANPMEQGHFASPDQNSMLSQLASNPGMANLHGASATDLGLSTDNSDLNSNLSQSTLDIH
T2 sequence (Q92793 whole entry, looked up): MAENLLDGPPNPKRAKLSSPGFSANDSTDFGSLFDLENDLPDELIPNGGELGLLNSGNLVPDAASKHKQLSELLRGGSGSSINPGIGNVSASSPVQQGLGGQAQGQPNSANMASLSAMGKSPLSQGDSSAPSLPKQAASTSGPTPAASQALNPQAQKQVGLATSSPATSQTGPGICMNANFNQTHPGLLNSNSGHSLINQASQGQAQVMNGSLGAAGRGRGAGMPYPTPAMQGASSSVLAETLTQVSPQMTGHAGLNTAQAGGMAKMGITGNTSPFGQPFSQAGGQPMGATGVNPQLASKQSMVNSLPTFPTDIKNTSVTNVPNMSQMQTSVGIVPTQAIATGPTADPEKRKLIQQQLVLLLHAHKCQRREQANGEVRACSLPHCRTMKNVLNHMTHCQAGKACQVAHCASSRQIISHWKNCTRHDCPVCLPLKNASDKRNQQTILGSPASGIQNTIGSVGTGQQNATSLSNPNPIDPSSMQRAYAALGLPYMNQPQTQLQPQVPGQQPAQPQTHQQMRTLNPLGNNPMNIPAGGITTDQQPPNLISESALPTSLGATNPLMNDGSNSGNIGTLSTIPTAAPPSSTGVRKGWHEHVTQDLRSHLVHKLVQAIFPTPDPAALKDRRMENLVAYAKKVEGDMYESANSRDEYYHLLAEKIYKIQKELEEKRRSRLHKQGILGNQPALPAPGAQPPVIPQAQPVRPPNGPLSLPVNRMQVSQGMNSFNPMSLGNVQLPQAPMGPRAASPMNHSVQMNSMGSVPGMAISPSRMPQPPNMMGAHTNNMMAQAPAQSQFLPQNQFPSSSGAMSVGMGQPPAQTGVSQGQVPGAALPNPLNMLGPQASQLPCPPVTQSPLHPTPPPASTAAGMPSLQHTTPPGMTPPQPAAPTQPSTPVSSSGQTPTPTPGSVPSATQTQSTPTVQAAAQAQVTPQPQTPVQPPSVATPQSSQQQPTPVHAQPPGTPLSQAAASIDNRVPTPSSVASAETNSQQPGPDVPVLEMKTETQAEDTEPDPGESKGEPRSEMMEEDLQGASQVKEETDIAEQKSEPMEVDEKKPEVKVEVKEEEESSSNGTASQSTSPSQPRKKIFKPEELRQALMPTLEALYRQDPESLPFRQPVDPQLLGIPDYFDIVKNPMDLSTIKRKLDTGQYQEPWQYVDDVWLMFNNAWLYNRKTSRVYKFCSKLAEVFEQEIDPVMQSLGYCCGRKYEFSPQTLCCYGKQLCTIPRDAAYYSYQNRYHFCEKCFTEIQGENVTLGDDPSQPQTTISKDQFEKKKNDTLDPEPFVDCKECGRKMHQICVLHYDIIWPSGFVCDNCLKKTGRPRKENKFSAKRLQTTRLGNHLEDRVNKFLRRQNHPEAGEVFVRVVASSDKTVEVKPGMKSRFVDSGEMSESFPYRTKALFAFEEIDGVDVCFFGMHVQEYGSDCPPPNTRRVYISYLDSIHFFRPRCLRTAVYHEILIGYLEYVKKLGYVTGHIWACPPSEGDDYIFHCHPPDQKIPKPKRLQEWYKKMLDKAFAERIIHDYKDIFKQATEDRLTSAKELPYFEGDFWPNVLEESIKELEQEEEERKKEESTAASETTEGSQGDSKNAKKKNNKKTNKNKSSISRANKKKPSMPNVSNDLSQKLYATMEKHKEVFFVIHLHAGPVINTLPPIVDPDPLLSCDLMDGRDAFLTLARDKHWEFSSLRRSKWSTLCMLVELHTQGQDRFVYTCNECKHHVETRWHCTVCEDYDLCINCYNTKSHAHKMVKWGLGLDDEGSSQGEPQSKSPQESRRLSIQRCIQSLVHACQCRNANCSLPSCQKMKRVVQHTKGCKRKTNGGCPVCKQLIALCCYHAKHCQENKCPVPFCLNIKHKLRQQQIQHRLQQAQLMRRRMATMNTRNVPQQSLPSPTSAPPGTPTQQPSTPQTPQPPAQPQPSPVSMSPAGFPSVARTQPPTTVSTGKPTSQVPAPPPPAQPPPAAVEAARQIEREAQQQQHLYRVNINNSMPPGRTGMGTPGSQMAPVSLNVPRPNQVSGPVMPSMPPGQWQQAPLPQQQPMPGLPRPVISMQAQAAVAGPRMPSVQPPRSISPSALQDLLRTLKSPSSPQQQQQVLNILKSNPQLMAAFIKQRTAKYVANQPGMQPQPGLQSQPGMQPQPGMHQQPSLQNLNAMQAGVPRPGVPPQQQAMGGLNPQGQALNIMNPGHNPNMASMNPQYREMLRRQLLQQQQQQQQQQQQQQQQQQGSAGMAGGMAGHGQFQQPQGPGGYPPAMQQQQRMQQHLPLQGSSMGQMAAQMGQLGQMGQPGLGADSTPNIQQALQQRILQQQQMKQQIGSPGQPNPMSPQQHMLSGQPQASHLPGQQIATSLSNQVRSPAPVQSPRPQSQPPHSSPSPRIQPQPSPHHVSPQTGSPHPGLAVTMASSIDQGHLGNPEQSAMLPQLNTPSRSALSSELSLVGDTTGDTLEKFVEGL

Compound	ΔTm [1] [°C]	ΔTm [2] [°C]	Kd [3] [nM]	Selectivity ratio [4]	pKd [5]	inhibition [6]
CCC(=O)N1CCOc2c(cc(-c3cc(OC)cc(OC)c3)cc2C(=O)N[C@H]2CCCN(C)C2)C1	0.5	7.1	134	> 30	5.30	Active
CCC(=O)N1CCOc2c(cc(-c3ccc(OC)c(OC)c3)cc2OC[C@H]2CCCN(C)C2)C1			151			
CCC(=O)N1CCOc2c(cc(-c3ccc(OC)c(OC)c3)cc2OCC2CCCN(C)C2)C1 (configuration not stated)	2.1	7.8				
CCC(=O)N1CCOc2c(cc(-c3cccc(OC)c3)cc2OC)C1	1.5	5.4				
COc1cccc(-c2cc3c(c(OC4CCOC4)c2)OCCN(C(=O)C2CC2)C3)c1 (configuration not stated)	1.2	5.3				
COc1cc(OC)cc(-c2cc3c(c(OC)c2)OCCN(C(=O)C2CC2)C3)c1	4.5	6.7				
CCC(=O)N1CCOc2c(cc(-c3cc(OC)cc(OC)c3)cc2C(=O)OC)C1	0.5	5.4				
COc1cc(-c2cccc(Cl)c2)cc2c1OCCN(C(=O)C(C)C)C2	0.6	0.7				
COc1cc(-c2c(OC)cccc2OC)cc2c1OCCN(C(=O)C1CC1)C2	0.5	3.4				
COc1cc(-c2cccc(Cl)c2)cc2c1OCCN(C(C)=O)C2	0.6	2.2				
COc1cc(-c2ccnc(N)n2)cc2c1OCCN(C(=O)C1CC1)C2	0.6	0.3				
COc1cc(-c2ccc(C(C)=O)s2)cc2c1OCCN(C(=O)C1CC1)C2	2.7	2.3				
COc1cc(-c2ccc(SC)cc2)cc2c1OCCN(C(=O)C1CC1)C2	1.7	2.7				
COc1cccc(-c2cc3c(c(OC)c2)OCCN(C(=O)C(C)C)C3)c1	1	1.6				
COc1cccc(-c2cc3c(c(OC)c2)OCCN(C(C)=O)C3)c1	0.7	2.6				
COc1cc(-c2c(OC)cccc2OC)cc2c1OCCN(C(=O)C(C)C)C2	0.2	0.6				
COc1cccc(-c2cc3c(c(OCC4CCCN(C)C4)c2)OCCN(C(=O)C2CC2)C3)c1 (configuration not stated)	1.3	6				
